The source of these data is ChEMBL document CHEMBL6182837, “Discovery and biological evaluation of nitrofuranyl-pyrazolopyrimidine hybrid conjugates as potent antimicrobial agents targeting Staphylococcus aureus and methicillin-resistant S. aureus” (RSC Med Chem, 2025).

By Tmax is commonly meant the time from dosing to the highest level.

Activity calls are given as the source filed them. No cut-off for these calls is given here.

Data set [1] deals with Staphylococcus aureus. The data set is described as follows: Disruption of cell membrane integrity in Staphylococcus aureus ATCC 29213 assessed as red fluorescence at 1 to 2 times MIC incubated for 2.5 hrs by DAPI/PI staining based fluorescence microscopy. In kind it is functional, organism-based. The method, boiled down: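 S. aureus treated at 1× and 2× MIC, stained with DAPI (all cells) and PI (damaged membranes), imaged by fluorescence microscopy; vancomycin 2× MIC positive control; untreated blank.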

Data set [2] relates to Staphylococcus aureus. Kind of data set: Bactericidal activity against methicillin-resistant Staphylococcus aureus ATCC 15187 assessed as reduction in bacterial count at 4 times MIC measured for 2 hrs by time-kill assay. Type of data set: functional, organism-based.
A short description of data set [3]: Tmax in male Balb/c mouse at 30 mg/kg, po by LC-MS/MS analysis. In kind it is ADME, organism-based. The settings on record: in vivo. The method, boiled down: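 Balb/c mice dosed 1 mg kg−1 intravenously or 30 mg kg−1 orally (2.5 mg kg−1 oral also given); plasma PK parameters derived.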
Data set [4] deals with Staphylococcus aureus. Kind of data set: Synergistic antibacterial activity against methicillin-resistant Staphylococcus aureus ATCC 15187 assessed as fractional inhibitory concentration index at 0.075 ug/ml incubated up to 24 hrs in presence of rifampicin by checkerboard analysis. In kind it is functional. The settings on record: dose 0.075 µg/ml. The method, boiled down: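 Checkerboard microdilution in cation-adjusted MHB, done per CLSI. The compound and partner antibiotic were dissolved in DMSO. The antibiotic was serially diluted across the plate and the compound was twofold serially diluted into the wells to make the combinations. Each well received 0.1 ml of inoculum, a 0.5 McFarland suspension (1.5 × 10^8 CFU ml−1) diluted 1:100 in MHB. Plates were incubated 24 h at 37 °C, then read with Alamar blue (0.04%). FIC index was calculated.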

Regarding `CCCc1nn(C)c2c(Nc3ccc(O)cc3)nc(-c3ccc([N+](=O)[O-])o3)nc12`, the outcome in data set [1] and in data set [2] was Active. In addition, the Tmax in data set [3] is 30 min. The “fractional inhibitory concentration index (FICI)” value in data set [4] was found to be 0.5.
